Legend:
[1] = Drug metabolism in human intestinal microsomes assessed as T-5224 hydroxyl O-glucuronide formation after 10 to 60 mins by HPLC method; assay type: ADME, Intestine, Microsome
Procedure, shortened: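 Pooled liver microsomes (0.5 mg/mL) were incubated 10 min. Pooled intestinal microsomes (0.25 mg/mL) ran 10 min at T-5224 10–50 μM and 20 min at 1–5 μM. Buffer was 50 mM Tris-HCl pH 7.5 with 8 mM MgCl2, alamethicin and 2 mM UDPGA, at 37°C, in triplicate. Glucuronides G2/G3 were read by HPLC at 290 nm and fitted for Vmax/Km.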

Liver microsome [2] = assay: Drug metabolism in human liver microsomes assessed as Vmax/Km ratio for T-5224 hydroxyl O-glucuronide formation per mg protein after 10 to 60 mins by HPLC method; assay type: ADME
Procedure, shortened: (§1)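 Pooled liver (0.5 mg protein/mL) or intestinal (0.25 mg protein/mL) microsomes in 50 mM Tris-HCl pH 7.5, 8 mM MgCl2, alamethicin, 2% DMSO. T-5224 at 1–50 μM, 5 min preincubation at 37°C, started with 2 mM UDPGA. Incubated 10 min, or 20 min for intestinal microsomes at 1–5 μM. Acetonitrile stop, glucuronides by HPLC at 290 nm. Triplicates fitted to a substrate-inhibition model.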

[3] = target: T1, UDP-glucuronosyltransferase 1A3 (Homo sapiens, UniProt P35503); assay: Drug metabolism assessed as human UGT1A3-mediated T-5224 acyl O-glucuronide formation at 5 to 50 uM after 60 mins in presence of UDP-glucuronic acid by HPLC method; assay type: ADME; settings: recombinant enzyme, 1 h
T1 sequence (P35503 whole entry): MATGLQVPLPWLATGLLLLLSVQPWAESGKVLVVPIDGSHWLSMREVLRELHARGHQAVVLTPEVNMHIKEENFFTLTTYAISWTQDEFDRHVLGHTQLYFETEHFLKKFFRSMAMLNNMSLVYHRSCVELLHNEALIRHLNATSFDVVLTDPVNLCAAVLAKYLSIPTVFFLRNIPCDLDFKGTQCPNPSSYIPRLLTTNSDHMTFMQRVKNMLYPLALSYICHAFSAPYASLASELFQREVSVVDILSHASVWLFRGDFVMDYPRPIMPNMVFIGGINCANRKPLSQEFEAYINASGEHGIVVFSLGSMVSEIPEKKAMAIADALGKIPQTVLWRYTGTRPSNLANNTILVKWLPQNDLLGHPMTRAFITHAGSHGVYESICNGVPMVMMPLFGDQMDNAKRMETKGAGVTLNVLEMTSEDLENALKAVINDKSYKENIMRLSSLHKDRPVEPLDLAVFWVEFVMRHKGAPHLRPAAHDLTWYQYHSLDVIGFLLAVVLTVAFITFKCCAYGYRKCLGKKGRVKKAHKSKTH

Liver microsome [4] = assay: Drug metabolism in pooled human liver microsomes assessed as T-5224 acyl O-glucuronide formation in presence of UDPGA by LC-MS/MS method; assay type: ADME
Liver microsome [5] = assay: Drug metabolism in human liver microsomes assessed as Vmax/Km ratio for T-5224 acyl O-glucuronide formation per mg protein after 10 to 60 mins by HPLC method; assay type: ADME; procedure, shortened: as §1
Cytochrome P450 1A2 = target: T2, Cytochrome P450 1A2 (Homo sapiens, UniProt P05177); assay: Drug metabolism assessed as human CYP1A2-mediated metabolite formation at 2 uM after 30 mins by HPLC method; assay type: ADME; settings: recombinant enzyme, 0.5 h
T2 sequence (P05177 whole entry): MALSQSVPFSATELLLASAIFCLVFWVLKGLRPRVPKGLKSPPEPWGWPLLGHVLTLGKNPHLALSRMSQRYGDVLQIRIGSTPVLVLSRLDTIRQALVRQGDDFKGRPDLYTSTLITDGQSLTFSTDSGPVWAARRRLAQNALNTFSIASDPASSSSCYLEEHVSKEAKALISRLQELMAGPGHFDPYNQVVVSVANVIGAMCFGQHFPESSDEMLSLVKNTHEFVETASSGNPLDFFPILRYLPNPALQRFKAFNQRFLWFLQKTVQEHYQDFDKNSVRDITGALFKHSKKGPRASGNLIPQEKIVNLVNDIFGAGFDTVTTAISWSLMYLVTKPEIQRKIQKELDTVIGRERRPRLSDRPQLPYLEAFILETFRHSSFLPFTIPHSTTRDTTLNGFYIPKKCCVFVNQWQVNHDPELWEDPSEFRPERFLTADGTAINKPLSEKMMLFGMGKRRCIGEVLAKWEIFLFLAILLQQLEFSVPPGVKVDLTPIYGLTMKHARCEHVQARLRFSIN
Procedure, shortened: (§2)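 Each recombinant human P450 was used at 50 pmol/mL with an NADPH-generating system and 2 μM 14C-T-5224 (0.5% DMSO final). Buffer was 100 mM Tris-HCl pH 7.5, except 100 mM potassium phosphate pH 7.4 for CYP2A6 and CYP2C9*1. Incubation ran 30 min at 37°C and was stopped with acetonitrile/methanol. Radioactive metabolite peaks were detected by C18 HPLC.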

Cytochrome P450 2C19 = Cytochrome P450 2C19 (Homo sapiens, UniProt P33261); assay: Drug metabolism assessed as human CYP2C19-mediated metabolite formation at 2 uM after 30 mins by HPLC method; assay type: ADME; settings: recombinant enzyme, 0.5 h; procedure, shortened: as §2
[6] = target: T3, UDP-glucuronosyltransferase 1A1 (Homo sapiens, UniProt P22309); assay: Drug metabolism assessed as human UGT1A1-mediated T-5224 acyl O-glucuronide formation at 5 to 50 uM after 60 mins in presence of UDP-glucuronic acid by HPLC method; assay type: ADME; settings: recombinant enzyme, 1 h
T3 sequence (P22309 whole entry): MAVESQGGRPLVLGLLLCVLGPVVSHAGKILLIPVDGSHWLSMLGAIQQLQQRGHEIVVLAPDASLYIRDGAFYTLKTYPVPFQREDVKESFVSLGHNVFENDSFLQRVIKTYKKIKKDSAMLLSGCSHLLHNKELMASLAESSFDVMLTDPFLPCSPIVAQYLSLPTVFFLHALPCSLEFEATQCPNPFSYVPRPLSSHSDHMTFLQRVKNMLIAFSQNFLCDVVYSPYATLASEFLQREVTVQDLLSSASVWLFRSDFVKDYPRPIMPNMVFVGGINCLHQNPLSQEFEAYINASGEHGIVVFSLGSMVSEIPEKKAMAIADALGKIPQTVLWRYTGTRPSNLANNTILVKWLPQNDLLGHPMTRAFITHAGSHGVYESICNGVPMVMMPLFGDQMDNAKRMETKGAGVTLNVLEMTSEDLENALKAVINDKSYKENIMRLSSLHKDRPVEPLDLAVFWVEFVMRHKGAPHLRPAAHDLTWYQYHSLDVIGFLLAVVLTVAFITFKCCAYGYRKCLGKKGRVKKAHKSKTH

Sequence of Cytochrome P450 2C19 (P33261 whole entry): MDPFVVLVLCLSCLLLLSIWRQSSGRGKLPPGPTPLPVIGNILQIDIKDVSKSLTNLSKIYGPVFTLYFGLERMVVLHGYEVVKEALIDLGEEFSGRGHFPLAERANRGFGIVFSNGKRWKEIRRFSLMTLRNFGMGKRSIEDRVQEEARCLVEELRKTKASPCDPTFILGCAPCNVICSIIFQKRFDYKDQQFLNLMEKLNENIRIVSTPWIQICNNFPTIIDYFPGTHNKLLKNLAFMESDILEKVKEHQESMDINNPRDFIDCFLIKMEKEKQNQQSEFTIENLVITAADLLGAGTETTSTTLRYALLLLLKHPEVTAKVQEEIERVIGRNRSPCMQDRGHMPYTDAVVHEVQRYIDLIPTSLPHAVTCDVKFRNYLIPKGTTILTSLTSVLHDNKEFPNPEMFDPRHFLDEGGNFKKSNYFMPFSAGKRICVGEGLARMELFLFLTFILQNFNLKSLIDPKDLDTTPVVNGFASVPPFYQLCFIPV

Q: What does the source list for O=C(O)CCc1cc(C(=O)c2ccc(OC3CCCC3)cc2O)ccc1OCc1ccc2c(O)noc2c1?
A: Km [1]: 3.06 µM; Vmax/Km (Liver microsome [2]): 19.5 µL/min; Drug metabolism [3]: metabolite_detected; Drug metabolism (Liver microsome [4]): metabolite_detected; Vmax/Km (Liver microsome [5]): 44 µL/min; Drug metabolism (Cytochrome P450 1A2): metabolite_not_detected; Drug metabolism (Cytochrome P450 2C19): metabolite_not_detected; Drug metabolism [6]: metabolite_detected
